The nature of series [1]: Selectivity index, ratio of IC50 for rat L6 cells to ratio of IC50 for chloroquine/pyrimethamine-resistant erythrocytic form of Plasmodium falciparum K1. Format: toxicity, cell-based. Conditions: read-out: Selectivity Index.
A further series deals with Leishmania tarentolae. The series is described as follows: Antiprotozoal activity against promastigote form of Leishmania tarentolae P10 assessed as parasite growth inhibition after 48 hrs by MTT assay. Format: functional, organism-based. Conditions: P10, 48 h. An outline of the steps: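 Promastigotes of nonpathogenic lizard-infecting L. tarentolae strain P10, cultured in hemin-supplemented BHI medium; IC50 determined.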

Series [2] can be described thus: Selectivity index, ratio of IC50 for rat L6 cells to ratio of IC50 for trypomastigote form of Trypanosoma brucei rhodesiense STIB 900. Format: toxicity, cell-based. The conditions noted are these: read-out: Selectivity Index.
The test system of series [3] is Trypanosoma brucei rhodesiense. As to the kind of experiment: Antiprotozoal activity against trypomastigote form of Trypanosoma brucei rhodesiense STIB 900 assessed as parasite growth inhibition. The series is classed as functional, organism-based.
For the next series, the system named is Plasmodium falciparum. The series is described as follows: Antiprotozoal activity against chloroquine/pyrimethamine-resistant erythrocytic form of Plasmodium falciparum K1 assessed as parasite growth inhibition. The series is classed as functional, organism-based.
A further series relates to L6. As to the kind of experiment: Cytotoxicity against rat L6 cells. Format: cell-based. An outline of the steps: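 L6 rat skeletal myoblasts; cytotoxicity IC50 determined at the Swiss Tropical and Public Health Institute by an earlier standard protocol.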
Series [4] can be described thus: Selectivity index, ratio of IC50 for rat L6 cells to ratio of IC50 for axenic amastigote form of Leishmania donovani MHOM/ET/67/L82. Conditions: read-out: Selectivity Index. Format: toxicity, cell-based.
The subject of another series is Leishmania donovani. The series is described as follows: Antiprotozoal activity against axenic amastigote form of Leishmania donovani MHOM/ET/67/L82 assessed as parasite growth inhibition. The series is classed as functional, organism-based.
A further series has as its system Trypanosoma cruzi. The series is described as follows: Antiprotozoal activity against intracellular amastigote form of Trypanosoma cruzi Tulahuen C4 assessed as parasite growth inhibition. The series is classed as functional, organism-based.

pIC50: −log10 of the molar value.

For the compound `COc1cc2c(cc1C(C)N[C@H](C)c1ccccc1)C=CC(C)(C)O2` (some centres undefined), the figures for the selectivity ratio in series [1] and in series [2] were 22.1 and 7.85, respectively. Also, the negative-log IC50 (pIC50) (usually −log10 of the IC50, conventionally taken in molar units) in the series on Leishmania tarentolae is 5.06; in series [3] it was 5.69; in the series with Plasmodium falciparum, 6.14; in the series with L6, 4.80.
As to `COc1cc2c(cc1C(C)N(C)CCCc1ccccc1)C=CC(C)(C)O2` (centres undefined), the selectivity ratio turned out to be 0.19 in [4], 13.5 in [1] and 5.12 in [2]. In addition, the pIC50 is 5.05 with Leishmania tarentolae; 4.07 with Leishmania donovani; 5.04 with Trypanosoma cruzi; 5.50 in series [3]; 5.91 in the series on Plasmodium falciparum; 4.79 in the series with L6.
Consider `COc1cc2c(cc1C(C)OCCc1ccccc1)C=CC(C)(C)O2` (centres undefined), for which the selectivity ratio is 1.9 in series [4], 2.08 in series [1] and 0.69 in [2]. Also, the negative-log IC50 (pIC50) is 5.93 in the series on Leishmania tarentolae; 4.20 in the series on Leishmania donovani; 4.25 with Trypanosoma cruzi; 3.74 in series [3]; 4.22 in the series with Plasmodium falciparum; 3.91 in the series with L6.
Consider `COc1cc2c(cc1C(C)NCc1ccccc1)C=CC(C)(C)O2` (centres undefined), for which the selectivity ratio in series [4] was 0.13; in series [1], 32.8; in series [2], 8.83. The negative logarithm of the IC50 (pIC50) with Leishmania tarentolae was 5.62; in the series on Leishmania donovani it was 3.80; with Trypanosoma cruzi, 4.47; in [3], 5.62; with Plasmodium falciparum, 6.19; in the series with L6, 4.68.
Turning to `COc1ccc(CNC(C)c2cc3c(cc2OC)OC(C)(C)C=C3)cc1` (centres undefined), the selectivity ratio in series [4] was 0.07; in series [1] it was 16; in series [2], 6.13. Also, the negative-log IC50 (pIC50) is 5.01 in the series with Leishmania tarentolae; 3.65 in the series on Leishmania donovani; 4.48 with Trypanosoma cruzi; 5.62 in series [3]; 6.03 with Plasmodium falciparum; 4.83 in the series on L6.
As for `COc1cc2c(cc1C(C)NCCCc1ccccc1)CCC(C)(C)O2` (centres undefined), the selectivity ratio in series [1] was 1.23; in series [2], 1.15. The negative logarithm of the IC50 (pIC50) in the series with Leishmania tarentolae is 3.89; in the series with Trypanosoma cruzi, 5.27; in [3] it was 5.64; with Plasmodium falciparum it was 5.67; in the series with L6, 5.58.
For the compound `COc1cc2c(cc1C(C)OC/C=C/c1ccccc1)C=CC(C)(C)O2` (centres undefined), the selectivity ratio amounted to 2.8 in series [4] and 0.68 in series [2]. Further, the pIC50 in the series with Leishmania tarentolae was 6.07; in the series on Leishmania donovani, 4.64; in the series with Trypanosoma cruzi, 4.14; in [3] it was 4.02; in the series with L6, 4.19.
For `COc1cc2c(cc1C(C)N1CCCC1)C=CC(C)(C)O2` (centres undefined), the selectivity ratio in [4] was 0.66; in series [1], 10.8; in [2], 4.31. Also, the negative-log IC50 (pIC50) was 4.73 with Leishmania tarentolae; 3.57 with Leishmania donovani; 4.17 with Trypanosoma cruzi; 4.39 in [3]; 4.79 in the series with Plasmodium falciparum; 3.75 in the series with L6.
Turning to `COc1cc2c(cc1C(C)NC/C=C/c1ccccc1)C=CC(C)(C)O2` (centres undefined), the selectivity ratio in series [4] was found to be 0.23; in [1] it was 3.32; in [2], 2.5. In addition, the pIC50 in the series on Leishmania tarentolae is 5.49; with Leishmania donovani, 4.20; in the series with Trypanosoma cruzi, 5.09; in series [3] it was 5.23; in the series with Plasmodium falciparum, 5.36; in the series on L6 it was 4.84.
In the case of `COc1cc2c(cc1C(C)NCc1ccccc1)CCC(C)(C)O2` (centres undefined), the values for the selectivity ratio in series [4], in series [1] and in [2] were 4.1, 10.1 and 3.08, respectively. Also, the negative-log IC50 (pIC50) was 3.57 in the series with Leishmania tarentolae; 5.43 with Leishmania donovani; 4.88 in the series on Trypanosoma cruzi; 5.30 in series [3]; 5.82 with Plasmodium falciparum; 4.82 in the series with L6.
In the case of `COc1cc2c(cc1C(C)NCCCCc1ccccc1)C=CC(C)(C)O2` (centres undefined), the selectivity ratio amounted to 0.07 in series [4], 3.35 in series [1] and 1.5 in [2]. Besides, the pIC50 with Leishmania tarentolae is 6.11; in the series with Leishmania donovani it was 4.14; in the series with Trypanosoma cruzi, 5.38; in series [3] it was 5.50; in the series with Plasmodium falciparum it was 5.85; in the series on L6 it was 5.33.
With `COc1cc2c(cc1C(C)NCCc1ccccc1)CCC(C)(C)O2` (centres undefined), the figures for the selectivity ratio in [4], in series [1] and in [2] were 8.4, 5.8 and 3.48, respectively. The pIC50 in the series on Leishmania tarentolae was 3.90; with Leishmania donovani it was 5.76; in the series on Trypanosoma cruzi it was 4.92; in [3] it was 5.38; in the series with Plasmodium falciparum it was 5.60; in the series with L6, 4.84.
`COc1cc2c(cc1C(C)NCCCCc1ccccc1)CCC(C)(C)O2` (centres undefined): the selectivity ratio in series [4] was determined as 9.3; in [1] it was 3.94; in series [2], 2.87. The negative-log IC50 (pIC50) was 4.04 in the series with Leishmania tarentolae; 6.24 in the series with Leishmania donovani; 5.30 in the series on Trypanosoma cruzi; 5.74 in [3]; 5.87 in the series with Plasmodium falciparum; 5.28 with L6.
`COc1cc2c(cc1C(C)N[C@@H](C)c1ccccc1)C=CC(C)(C)O2` (some centres undefined): the selectivity ratio was found to be 44.4 in series [1] and 3.23 in series [2]. Moreover, the pIC50 was 5.05 in the series with Leishmania tarentolae, 5.29 in series [3], 6.43 in the series on Plasmodium falciparum and 4.78 with L6.
For `COc1cc2c(cc1C(C)OCc1ccccc1)C=CC(C)(C)O2` (centres undefined), the figures for the selectivity ratio in series [4], in series [1] and in [2] were 2.1, 4.64 and 0.58, respectively. The pIC50 with Leishmania tarentolae is 5.82; in the series on Leishmania donovani, 4.67; in the series with Trypanosoma cruzi it was 4.35; in series [3], 4.12; in the series with Plasmodium falciparum it was 5.02; in the series with L6 it was 4.36.
Take `CCCCNC(C)c1cc2c(cc1OC)OC(C)(C)C=C2` (centres undefined): the figures for the selectivity ratio in [1] and in [2] were 12.6 and 6.41, respectively. Also, the negative logarithm of the IC50 (pIC50) in the series on Leishmania tarentolae is 5.20; in the series with Trypanosoma cruzi, 4.60; in series [3], 5.09; with Plasmodium falciparum, 5.38; in the series on L6, 4.28.
On to `COc1cc2c(cc1C(C)NC(=O)/C=C/c1ccccc1)C=CC(C)(C)O2` (centres undefined), for which the selectivity ratio in [4] came to 4.1; in series [2] it was 2.99. Moreover, the negative-log IC50 (pIC50) in the series with Leishmania tarentolae was 5.75; with Leishmania donovani, 4.58; in the series on Trypanosoma cruzi, 4.64; in series [3] it was 4.44; in the series on L6 it was 3.97.
Consider `CCCCNC(C)c1cc2c(cc1OC)OC(C)(C)CC2` (centres undefined), for which the selectivity ratio in [4] was determined as 5.5; in series [1], 18.3; in series [2] it was 7.54. In addition, the pIC50 in the series with Leishmania donovani is 4.97; in the series on Trypanosoma cruzi, 4.42; in series [3], 5.11; with Plasmodium falciparum it was 5.49; with L6 it was 4.23.
On to `CCN(CC)CCCC(C)NC(C)c1cc2c(cc1OC)OC(C)(C)C=C2` (centres undefined), for which the selectivity ratio in series [1] was 17.5; in series [2], 22.5. Moreover, the pIC50 in the series with Leishmania tarentolae is 5.49; in the series with Trypanosoma cruzi it was 4.45; in series [3] it was 5.73; in the series with Plasmodium falciparum, 5.62; in the series with L6, 4.38.

The values above are taken from ChEMBL document CHEMBL2434884, “Natural product derived antiprotozoal agents: synthesis, biological evaluation, and structure-activity relationships of novel chromene and chromane derivatives” (J Med Chem, 2013).
